Drawing on ChEMBL document CHEMBL1177652 (Bioorg Med Chem, 2010), this text covers IC50, inhibition in vivo and Activity for ten molecules.

One data set addresses Acetylcholinesterase (Homo sapiens, UniProt P22303). Kind of data set: Inhibition of human whole RBC AChE pretreated for 30 mins by Ellman technique.
A further data set concerns the target Cholinesterase (Homo sapiens, UniProt P06276). Description: Inhibition of human plasma BChE pretreated for 30 mins by Ellman technique. The class given is cell-free.
Data set [1] relates to Rattus norvegicus. Description: Ex vivo inhibition of cholinesterase in Fischer-344 rat plasma at 10 mg/kg, ip after 24 hrs by spectrophotometric analysis. The class given is functional. Conditions: Fischer-344, Plasma, route intraperitoneal. In short, it runs like this: (§1)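 Anesthetized rats given 10 mg/kg i.p.; predrug blood for resting activity, then samples 5 min to 24 hr, centrifuged, plasma frozen at −80° C. Thawed plasma (10 ul) in 0.1 M sodium phosphate pH 7.4 ± iso-OMPA, then DTNB plus S-butyrylthiocholine; 412 nm read 20 min later, r.t., duplicates. Iso-OMPA-sensitive difference expressed as percent of predrug level.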

Data set [2] concerns Rattus norvegicus. Kind of data set: Toxicity in Fischer-344 rat assessed as tremor at 10 mg/kg, ip. More on the design: dose 10 mg/kg, route intraperitoneal. The class given is organism-based. As to conditions: in vivo.
Data set [3] has as its system Rattus norvegicus. Kind of data set: Toxicity in Fischer-344 rat assessed as lacrimation and salivation at 10 mg/kg, ip. The class given is organism-based. More on the design: dose 10 mg/kg, route intraperitoneal. Conditions: in vivo.
The test system of data set [4] is Rattus norvegicus. Description: Ex vivo inhibition of cholinesterase in Fischer-344 rat plasma at 10 mg/kg, ip after 60 mins by spectrophotometric analysis. Conditions: Fischer-344, Plasma, 1 h, route intraperitoneal. The class given is functional. In a few lines: as §1

Sequence of Cholinesterase (P06276 whole entry): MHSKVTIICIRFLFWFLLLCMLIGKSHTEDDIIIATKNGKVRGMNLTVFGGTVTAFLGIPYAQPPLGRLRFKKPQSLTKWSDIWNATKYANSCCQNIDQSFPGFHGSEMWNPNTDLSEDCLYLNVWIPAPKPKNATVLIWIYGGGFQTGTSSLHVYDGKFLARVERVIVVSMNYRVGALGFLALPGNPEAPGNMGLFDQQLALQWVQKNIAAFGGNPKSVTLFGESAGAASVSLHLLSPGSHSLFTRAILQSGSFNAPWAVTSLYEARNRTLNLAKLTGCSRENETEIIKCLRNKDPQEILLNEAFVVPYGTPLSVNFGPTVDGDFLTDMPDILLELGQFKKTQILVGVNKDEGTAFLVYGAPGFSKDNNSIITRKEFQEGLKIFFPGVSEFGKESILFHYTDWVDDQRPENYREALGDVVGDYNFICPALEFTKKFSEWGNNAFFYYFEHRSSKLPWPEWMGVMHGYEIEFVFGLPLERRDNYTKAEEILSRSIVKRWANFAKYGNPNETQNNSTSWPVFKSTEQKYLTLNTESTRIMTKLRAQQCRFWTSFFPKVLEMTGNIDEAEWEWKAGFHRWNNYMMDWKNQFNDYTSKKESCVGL
Sequence of Acetylcholinesterase (P22303 whole entry): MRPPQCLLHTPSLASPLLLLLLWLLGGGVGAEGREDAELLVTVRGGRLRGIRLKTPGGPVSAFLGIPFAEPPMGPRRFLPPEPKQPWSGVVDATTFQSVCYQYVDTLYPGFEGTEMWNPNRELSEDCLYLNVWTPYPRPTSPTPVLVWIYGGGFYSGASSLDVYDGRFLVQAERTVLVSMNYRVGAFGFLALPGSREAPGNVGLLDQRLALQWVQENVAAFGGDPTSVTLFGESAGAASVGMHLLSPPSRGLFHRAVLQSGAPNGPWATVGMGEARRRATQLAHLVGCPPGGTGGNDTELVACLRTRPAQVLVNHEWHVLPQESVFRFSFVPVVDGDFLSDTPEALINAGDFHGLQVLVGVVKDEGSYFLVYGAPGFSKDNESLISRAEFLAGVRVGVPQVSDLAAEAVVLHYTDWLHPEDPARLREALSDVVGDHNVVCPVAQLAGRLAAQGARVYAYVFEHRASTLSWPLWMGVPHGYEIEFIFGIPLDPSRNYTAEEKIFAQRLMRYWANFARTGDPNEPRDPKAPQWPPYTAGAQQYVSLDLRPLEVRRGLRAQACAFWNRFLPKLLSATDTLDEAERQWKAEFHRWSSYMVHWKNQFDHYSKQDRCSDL

With `O=C(Nc1ccccc1)Oc1cccnc1`, the concentration for half-maximal inhibition (IC50) at Acetylcholinesterase and on Cholinesterase was more than 30 µM throughout. As to `CN1c2ccc(OC(=O)Nc3ccccc3)cc2[C@]2(C)CC[N+](C)(C)C12` (some centres not stated), at Acetylcholinesterase, the IC50 amounted to 0.0254 µM. In the case of `C[n+]1cccc(OC(=O)Nc2ccccc2)c1`, the IC50 at Acetylcholinesterase was more than 30 µM. As for `CN(C)C(=O)Oc1cccc([N+](C)(C)C)c1` [NEOSTIGMINE METHYLSULFATE], at Cholinesterase, the IC50 came out at 0.06 µM. On to `CC(C)c1ccc(NC(=O)Oc2ccc3c(c2)[C@]2(C)CC[N+](C)(CCc4ccccc4)C2N3C)cc1` (some centres not stated), for which the 50% inhibitory concentration (IC50) at Acetylcholinesterase was 0.3 µM. Consider `CN(C)c1cccc(OC(=O)Nc2ccccc2)c1`, for which the concentration for half-maximal inhibition (IC50) came out at 2.5 µM on Acetylcholinesterase and 18 µM on Cholinesterase. For `CNC(=O)Oc1ccc2c(c1)[C@]1(C)CC[N+](C)(C)C1N2C` (some centres not stated), at Acetylcholinesterase, the half-inhibitory concentration (IC50) stood at 0.0261 µM. Take `CC(C)c1ccc(NC(=O)Oc2ccc3c(c2)[C@]2(C)CC[N+](C)(C)C2N3C)cc1.[Br-]` (some centres not stated): the values for the inhibition in vivo at 10 mg/kg with Rattus norvegicus [1] and in the data set with Rattus norvegicus [4] were 33% and 66%, respectively. Also, the Activity result in the data set on Rattus norvegicus [2] and with Rattus norvegicus [3] was “Non-toxic” each time. The IC50 at Acetylcholinesterase worked out at 0.145 µM. As to `Cc1ccccc1NC(=O)Oc1ccc2c(c1)[C@]1(C)CC[N+](C)(C)C1N2C` (some centres not stated), the IC50 on Acetylcholinesterase was found to be 0.0146 µM. For the molecule `C[N+](C)(C)c1cccc(OC(=O)Nc2ccccc2)c1`, the 50% inhibitory concentration (IC50) on Acetylcholinesterase stood at 1.87 µM; on Cholinesterase, 18 µM.
